# Source: PubChem BioAssay (several laboratories)
# PMI act satM6P: increases human PMI activity with near-saturating mannose 6-phosphate | coupled PMI enzyme assay, resazurin fluorescence, 20 min; active compounds read high; 1 = untreated enzyme, 0 = substrate-free blank | actives 0.34% (n = 190,000) | P34949 | AID 1216 | activation factor at 20 µM;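 active means activation factor of 2 or more at 20 µM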
#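 Test system: Human PMI in coupled enzyme assay | Input: 15 ng/mL PMI | Medium: HEPES-buffered pH 7.4 with magnesium and detergent | Compound: One concentration, 20 µM, in 1% DMSO | Incubation: Enzyme reaction with compound 20 min at room temperature | Detection: Diaphorase-driven resazurin-to-resorufin fluorescence, excitation 544, emission 590 nm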
# PMI act: activators of human phosphomannose isomerase. AID 1214. actives 0.005% (n = 190,000). P34949. activation factor at 20 µM. purified human PMI, coupled resazurin fluorescence, 20 min; active compounds read high; 1 = vehicle control, 0 substrate-free wells;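 active means activation factor of 2 or more at 20 µM, relative to plate controls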
# Rad51 HR inh: Rad51 (human) homologous recombination inhibition; hRad51 DNA strand exchange, fluorescence dequenching; Q06609; AID 1385; actives 0.085% (n = 200,000); inhibition, % at 10 µM;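 active means inhibition above 40% at the single screening dose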;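 further: 0% = DMSO control wells and 100% = blanks with heterologous ssDNA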
# Target sequence (Q06609 whole entry, looked up): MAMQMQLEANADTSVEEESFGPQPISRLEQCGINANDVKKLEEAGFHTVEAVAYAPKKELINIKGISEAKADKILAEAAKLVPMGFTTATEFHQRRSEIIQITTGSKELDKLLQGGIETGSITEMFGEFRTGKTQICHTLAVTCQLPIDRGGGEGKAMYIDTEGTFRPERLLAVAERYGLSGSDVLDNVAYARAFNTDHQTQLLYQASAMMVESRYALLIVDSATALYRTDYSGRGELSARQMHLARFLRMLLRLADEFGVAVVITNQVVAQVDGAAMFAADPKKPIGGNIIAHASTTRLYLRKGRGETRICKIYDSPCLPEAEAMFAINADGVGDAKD
#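 Test system: preformed human Rad51 ssDNA filaments; also added: Donor/quencher-labelled 47-bp dsDNA substrate; doses: 10 µM final, single point; times: 37 °C 15-min filament assembly, 30-min compound preincubation, 15-min exchange; detection: FRET fluorescence dequenching, excitation 485 nm, emission 520 nm; read-out basis: Fluorescence-based percent inhibition, control- and blank-normalised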
# m-calpain inh: blocks pig calpain II enzyme activity | purified calpain II, fluorogenic peptide substrate, 30 min | inhibition, % at 16 µM | actives 0.37% (n = 220,000);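 active means inhibition above about 50%, limit read from the data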
# Lmaj promast: reduces viability of Leishmania major promastigotes; resazurin fluorescence viability; inhibition, % at 10 µM; actives 9% (n = 200,000); AID 1063; in the data active means inhibition above about 50%;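 further: promastigotes grown with compound for 44 hours at 28 °C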
# WT yeast gro inh: growth inhibition of WT yeast, mitochondrial fusion screen; mitochondrial fusion phenotypic screen, WT strain; inhibition, % at 10 µM; actives 2.1% (n = 190,000); in the data active means inhibition above about 58%; tested in S. cerevisiae
# Active calls of the source: *; i = inactive; . = no result given. The list is not random: actives were taken first. Their share in the collection is about 9.8%.
SMILES,PMI act satM6P,PMI act,Rad51 HR inh,m-calpain inh,Lmaj promast,WT yeast gro inh
COc1cccc(Nc2nnc(SCN3C(=O)c4ccccc4C3=O)s2)c1,1,0.9,-1,7,1,-22
Cc1ccc(NC(=S)N(CCCN2CCC(C)CC2)Cc2ccco2)cc1C,0.9,1,1,20,82*,14
Cc1ccc(CSc2nc3c(c(N(C)C)n2)CCCC3)cc1,0.9,1,4,41,8,78*
CCCN1C2CCCC1CC(NC(=S)Nc1cc(C)ccc1C)C2 (centres undefined),1,1,-8,-5,90*,-4
COc1cccc(N=Nc2c(N)[nH]n3c(=O)c4c(nc23)CCCC4)c1,0.6,0.9,10,-91,74*,-10
O=C(CSCc1ccccc1)Nc1ccccc1C(=O)Nc1ccc(C(=O)O)cc1,.,.,-17,14,.,.
Cc1ccc(NS(=O)(=O)c2cc(NC(=O)c3ccc4c(c3)NC(=O)CS4)ccc2Cl)c(C)c1,0.7,0.4,20,-103,87*,15
c1ccc(Nc2nc3ccccc3o2)cc1,1,1,-2,7,-1,18
Cc1cc(N)n(Cc2cccs2)n1,1.1,1,0,17,-6,6
CCOc1ccc(NC(=S)Nc2ccc(OCC)cc2)cc1,0.9,0.9,-4,-34,-4,7
COCCNCCCOc1ccc(Cl)cc1Br,1.1,0.9,.,-13,65*,20
CCN(CC(=O)Nc1ccc([N+](=O)[O-])cc1OC)CC(=O)NC(C)(C)C,0.6,0.9,-6,38,71*,11
Cc1ccc(C)c(C(=O)N(Cc2nc(-c3ccc(Cl)cc3)no2)C(C)C)c1,1,0.9,14,11,3,70*
NNC(=O)CCn1c2ccccc2c2ccccc21,1,1,10,-10,4,5
COc1ccc(C(=O)N/N=C(\Cc2ncc[nH]2)c2ccccc2)cc1,1,1,-2,21,16,11
CCCCCc1c(C)nc(Nc2ccccc2)[nH]c1=O,0.9,0.9,-3,6,13,3
O=C(CC12CC3CC(CC(C3)C1)C2)NC(=S)NCc1ccco1,0.9,0.9,16,22,93*,73*
O=C(CSc1nnc(CCc2ccccc2)n1-c1ccc(Cl)cc1)NCc1ccccc1,1,1,.,-2,100*,21
CC1(NC(=O)NCc2ccccc2)CCS(=O)(=O)C1 (centres undefined),0.9,0.9,1,-30,-5,-23
CCCNC(=O)OCC12CC3CC(CC(C3)C1)C2,0.9,0.9,-1,5,9,11
O=C(NC1CCCC1)C(c1ccncc1)N(Cc1ccco1)C(=O)c1ccc(-c2ccccc2)[nH]1 (centres undefined),1,1.1,2,-65,94*,-23
CCNC(=S)N1CCc2cc(OC)c(OC)cc2C1COc1ccc(OC)cc1 (centres undefined),1,1,-1,-14,68*,-5
N/C(=N\OS(=O)(=O)c1ccc(Br)cc1)c1ccncc1,0.9,1,4,17,7,-9
O=C(CN1CCCC1)Nc1ccc(OCc2ccccc2)cc1,0.9,1,1,-4,-2,-14
CCOCCCNC(=O)/C(C#N)=C/c1ccc([N+](=O)[O-])o1,0.8,1.1,-42,-37,101*,91*
Cc1cccc(NC(=S)NC2CC3CCCC(C2)N3CC(C)C)c1C (centres undefined),1,1,1,-5,89*,1
O=C(COc1ccccc1Br)NCCc1nc2ccccc2[nH]1,0.9,0.8,0,5,0,3
Cc1nnc(SCC(=O)Nc2ccccc2NC(=O)CSc2nnc(C)s2)s1,1.1,0.9,10,-14,-5,4
Oc1ccccc1N=Cc1sc2ccccc2c1Cl,0.4,0.7,0,2,57*,56
